Autophagy HCS = autophagy modulators in MEF cells, primary screen, imaging, high-content, MEF GFP-LC3; MEF GFP-LC3 puncta imaging; test concentration mostly 10 µM; calls only at 10 µM (by protocol); hit rate 0.98% among 190,000;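 active = percentage of spot-positive cells more than 3 SD above its plate mean, without a fluorescence outlier flag or 80% toxicity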;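 note: spot-positive cell cutoff set from DMSO-treated cells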
Rad51 HR inh = human RAD51 strand exchange inhibitors, primary screen, biochemical, fluorescence | inhibition, % at 10 µM | hit rate 0.085% among 200,000 | hRad51 DNA strand exchange, fluorescence dequenching | AID 1385, 2008 | DNA repair protein RAD51 homolog 1 (Homo sapiens), Q06609;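 active = inhibition above 40% at the single screening dose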;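 note: 0% = DMSO control wells and 100% = blanks with heterologous ssDNA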
Target sequence (Q06609 whole entry, looked up): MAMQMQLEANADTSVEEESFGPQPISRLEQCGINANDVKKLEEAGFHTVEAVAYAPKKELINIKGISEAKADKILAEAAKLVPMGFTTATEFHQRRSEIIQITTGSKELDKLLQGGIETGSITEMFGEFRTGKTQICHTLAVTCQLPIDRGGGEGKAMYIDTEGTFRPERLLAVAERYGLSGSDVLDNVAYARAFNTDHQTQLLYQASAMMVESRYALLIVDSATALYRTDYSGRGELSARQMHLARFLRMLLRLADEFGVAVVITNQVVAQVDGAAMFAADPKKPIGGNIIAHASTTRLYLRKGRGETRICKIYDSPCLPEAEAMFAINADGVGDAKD
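Material: human Rad51–ssDNA filaments; Probe or stimulus: labelled 47-mer dsDNA for strand exchange; Doses: single 10 µM dose; Incubation: 37 °C 15-min filament assembly, 30-min compound preincubation, 15-min exchange; Technique: FRET fluorescence dequenching, excitation 485 nm, emission 520 nm; Measure: Fluorescence-based percent inhibition, control- and blank-normalised; Benchmarks: plate control and blank wells.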
WT yeast gro inh = growth inhibition of WT strain, primary screen, mitochondrial fusion inhibitor project, WT and mutant strains, chemical genetic; mitochondrial fusion phenotypic screen; inhibition, % at 10 µM; hit rate 2.1% among 190,000; AID 1362, 2008; in the data active = inhibition above about 58%; tested in S. cerevisiae
SKKanGAS inh = S. pyogenes SKKanGAS growth inhibitors in kanamycin, primary screen, streptokinase expression inhibitor project, SKKanGAS strain, BacTiter-Glo luminescence | hit rate 1.3% among 300,000 | AID 1662, 2009 | inhibition, % at 7.5 µM | 6 h;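 active = mean replicate score, as percent of positive control median, at least 50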;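 note: strain carries kanamycin resistance gene driven by streptokinase promoter and grows in 40 µg/ml kanamycin; loss of luminescence reflects streptokinase promoter inhibition or plain growth inhibition; 0% = median of DMSO wells and 100% = positive control at its reference dose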
Ins promoter up = insulin promoter activators in MIN6 cells, imaging, high-content screening, mouse beta cells | z-score at 5 µM | hit rate 0.3% among 190,000 | MIN6 insulin promoter-GFP reporter; hits give high values;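 active = z-score above 3 at 5 µM with at least 500 cells counted in the well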
Cl transport mod = KCC2 cotransporter modulators, thallium flux, primary screen, cell-based, HEK293 KCC2, FluoZin-2 fluorescence, MLSMR; Solute carrier family 12 member 5 (Homo sapiens), Q9H2X9; hit rate 2.2% among 190,000; KCC2 cells, thallium flux FluoZin-2 fluorescence; B-score of Tl+ flux slope (higher = more flux/activation; lower = inhibition) at 10 µM; AID 1456, 2008;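 active = thallium flux slope and its plate-corrected score both differing from the plate sample mean at a set confidence after two filtering rounds, in either direction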;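 note: slope of fluorescence scaled to starting intensity during 10 to 20 s after thallium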
* = called active by the depositor; i = inactive; . = no result shown; + = active, no number. Compounds with a hit are over-represented: about 4.2% of the library has one in this group of screens.

SMILES	Autophagy HCS	Rad51 HR inh	WT yeast gro inh	SKKanGAS inh	Ins promoter up	Cl transport mod
CCC(=O)NC(c1cccs1)c1ccc2cccnc2c1O (stereo not drawn)	i	.	-1.8	41.3	-0.71	.
CCOc1ccc(S(=O)(=O)N(CC(=O)NN=C2CCN(C)CC2)c2ccc(C)cc2)cc1	.	.	.	-13.4	.	.
O=C1c2cccc3c(N4CCCCC4)ccc(c23)C(=O)N1CCO	+	-101.0	26.2	-2.8	0.45	-1.66
COc1ccc(OC)c(Nc2ncnc3c2cnn3-c2cccc(C)c2)c1	+	-0.9	43.0	1.9	-0.25	-0.73
Cc1[nH]c(=S)c(C#N)c(C)c1Cc1ccccc1	.	.	.	-0.8	-0.26	.
COc1ccc(OC)c(C2CC(=O)c3c([nH]c(C(=O)OC(C)C)c3C)C2)c1 (stereo not drawn)	+	-4.8	8.5	15.1	0.53	0.461
COC(=O)c1[nH]c2c(c1C)C(=O)CC(c1ccccc1)C2 (stereo not drawn)	+	-1.8	7.6	-2.7	-1.96	0.273
O=S(=O)(Nc1ccc(-n2cccc2)cc1)c1ccc(Cl)c(Cl)c1	.	4.2	.	49.8*	0.25	-1.32
Cc1cc2sc3ccccc3c(=O)c2c(C)c1O	i	16.1	3.0	-7.9	-0.05	0.606
COCCCn1c(-c2ccco2)nc2ccccc2c1=O	i	-2.6	-9.6	-1.4	0.79	-0.222
CC(C)(C)NC(=S)NC(=O)C12CCC3CC(CC(C3)C1)C2	i	.	73.1*	16.3	-1.19	0.339
CC(=O)Nc1ccc(S(=O)(=O)N2CCN(c3cnn(C)c(=O)c3Cl)CC2)cc1	i	-3.3	-4.5	4.1	.	-0.0124
CCC(c1nnnn1Cc1ccccc1)N(Cc1ccco1)Cc1cc2cc(OC)ccc2[nH]c1=O (stereo not drawn)	i	1.5	14.3	0.7	-0.73	-0.203
O=C(CSc1cccc[n+]1[O-])NN(c1ccccc1)c1ccccc1	.	-1.1	.	0.7	-0.53	0.455
COCCNC(=O)CC(NS(=O)(=O)c1ccc(C)cc1)c1ccco1 (stereo not drawn)	.	2.1	73.4*	3.4	0.71	-0.314
CCCCC[n+]1ccn(C2=C([O-])c3ccccc3C(=O)/C2=N\S(=O)(=O)c2ccccc2)c1	i	4.6	-20.1	73.7*	1.16	-0.628
CCOC(=O)Cc1csc(NC(=O)Nc2ccc(F)cc2)n1	.	1.5	.	-2.6	0.45	0.787
CN1CCN(NC(=O)Nc2cccc(F)c2)CC1	.	.	.	-2.5	.	.
CCSC1=NCCN1C(=O)c1ccc(S(=O)(=O)N(C)C)cc1	i	41.1*	0.7	2.1	.	1.16
O=C(C1=C(O)C(=O)N(c2ccccc2)C1c1ccc([N+](=O)[O-])cc1)c1cccs1 (stereo not drawn)	i	.	12.8	59.4*	-0.51	-0.769
Cc1nc2ccccc2c(=O)n1NC(=O)C1CC1	i	.	0.2	7.9	0.2	-1.21
O=C(Nc1ccc(N2CCCC2)c(Cl)c1)c1ccc([N+](=O)[O-])o1	i	-2.9	86.1*	.	0.88	-1.02
Cc1ccc(NC(=O)C2(c3ccccc3)CC2(Cl)Cl)cc1C (stereo not drawn)	i	.	73.3*	4.8	-0.46	0.1
C=CCn1c(SCC(=O)N(C)C)nc2sc3c(c2c1=O)CCC3	.	.	.	-2.0	.	.
O=C(O)c1ccc(N/N=C/c2ccc(OC(=O)c3ccccc3Cl)cc2)cc1	i	6.7	-11.1	63.4*	-0.61	-1.02
SMILES	Autophagy HCS	Rad51 HR inh	WT yeast gro inh	SKKanGAS inh	Ins promoter up	Cl transport mod
CC(C)c1ccc(OCC(=O)NNC(=S)NC(=O)c2cccs2)c(Br)c1	.	.	.	78.3*	.	.
CCOC(=O)N1CCc2c(sc(NC(=O)CN3CCN(C)CC3)c2C(=O)Nc2ccccc2)C1	i	-5.4	-6.5	1.5	0.05	-0.00258
S=C(NN=C1CCCCCC1)Nc1ccc(Cl)cc1	i	.	11.9	12.9	-1.2	.
CC(=O)c1ccc(NC(=O)C2Cc3ccccc3CN2C(=O)c2ccccc2)cc1 (stereo not drawn)	i	-16.0	-12.0	24.7	0.13	-0.204
NNc1nc(Nc2ccc([N+](=O)[O-])cc2)nc(N2CCCCCC2)n1	.	.	.	81.6*	.	.
CCOc1ccccc1N1CCN(C(=O)c2cc(-c3cccnc3)nc3c(Cl)cccc23)CC1	.	.	.	33.0	.	.
COc1ccc(-c2noc(-c3ccccc3-c3ccccc3)n2)cc1OC	i	.	75.1*	26.3	-0.62	0.387
CCOC(=O)C1=C(CN2CCOCC2)NC(=O)NC1c1cc(C)ccc1C (stereo not drawn)	i	-2.3	8.3	0.9	0.08	0.61
Cc1cc(C)c(C(N)=O)c(Nc2cccc3ccccc23)n1	i	13.4	62.4*	6.0	.	0.702
Cc1ccc(C(=O)c2c(C)oc3c2C(=O)C(=O)c2ccccc2-3)cc1	i	8.7	57.2	92.5*	-1.3	-0.723
CC(Oc1cccc(Cl)c1)C(=O)N1CCCN(C)CC1 (stereo not drawn)	.	.	.	6.5	.	.
CCc1ccccc1NC1=NCC(=O)N1C1CCCCC1	i	.	-0.7	13.1	-0.76	0.424
CCN(CC)CCNC(=O)c1cc(Nc2ccc(OC)c(OC)c2)nc2ccccc12	.	.	.	-1.8	.	.
COc1ccc(CN2C(=O)c3cccnc3C2=O)cc1S(=O)(=O)N1CCOc2ccc(C)cc21	.	.	.	-8.2	.	.
C/C(=N\NC(=O)COc1ccc(C(C)(C)C)cc1)c1ccc(-n2ccnc2)cc1	i	1.8	70.6*	21.8	0.08	-0.378
O=C(c1ccc(COc2ccc(Cl)cc2)o1)N1CCN(Cc2ccc3c(c2)OCO3)CC1	i	2.4	75.8*	-1.5	-0.72	.
Cc1cc(-c2csc3nc[nH]c(=S)c23)cc(C)c1C	i	.	47.9	91.6*	-0.65	85.1*
CC(C)S(=O)(=O)N1CCCC(C(=O)c2cccc(Cl)c2)C1 (stereo not drawn)	i	.	14.8	-0.4	0.04	-0.184
CCCCOc1ccc(C(=O)OCC(=O)NC2CCCC2)cc1	.	.	.	1.3	.	.
CCCN1CCc2c(sc(NC(=O)c3ccc(S(=O)(=O)N4CCN(C(=O)OCC)CC4)cc3)c2C(N)=O)C1	.	.	.	57.3*	.	.
Cc1cc(Nc2ccccc2)c2c([N+](=O)[O-])ccc(C)c2n1	i	-1.8	70.9*	21.8	-1.1	-1.28
COc1ccc(N2CCN(C(=O)COC(=O)c3cccc(S(=O)(=O)Nc4cccc(C)c4)c3)CC2)cc1	.	.	.	4.8	.	.
O=C(Nc1ccc2oc(-c3ccncc3)nc2c1)c1ccc2c(c1)OCCO2	.	11.0	.	0.1	-1.16	-0.26
S=C(NCC1CCCCC1)Nc1ccc(Oc2ccccc2)cc1	i	-8.7	77.2*	54.3*	-0.44	-1.38

Screens from PubChem BioAssay.
